Published values pooled from the literature.
Lines come from different studies, so protocols differ. pIC50: −log10 of the molar value. Converted amounts (≈) assume the structure as drawn.

Structure (SMILES) | tested on | test | system | setting | measurement | result
O=C(Oc1ccc(Cl)cc1)[c-]1cccc1.[Fe+2].c1cc[cH-]c1 | MCF-10A | cell growth or viability, MTT | – | 72 h | pIC50 | 3.30
CCCCCCCCCOc1ccc2[nH]cc(CCN)c2c1 | CAL-27 | cell growth or viability | – | 72 h | pIC50 | 5.39
CCCCCCC/C=C/C(=O)N1C(=O)/C(=C(\O)c2ccc(OCOCCOC)cc2)C(=O)C1CC(C)C (stereo not shown) | Burkholderia cepacia | microbial growth | ATCC25416 | – | MIC | > 200 µg/mL
O=C(N/N=C1\C(=O)N(Cc2ccccc2)c2ccc(Cl)cc21)c1cc2ccccc2[nH]1 | MCF-10A | cell growth or viability | – | 72 h | pIC50 | 5.70
COc1cc2c3c(n(CCCNCCO)c(=O)c2cc1OC)-c1cc2c(cc1C3=O)OCO2 | SN12C | cell growth or viability | – | – | GI50 | < 0.01 µM
CCCCCCCCCCCCCCCC(=O)N(C)[C@H](CO)C(=O)N[C@H](C)C(=O)NCC(=O)N(C)[C@@H]1C(=O)N[C@@H](C)C(=O)N[C@H](C(=O)O)Cc2ccc(O)c(c2)-c2cc1ccc2O | Latilactobacillus sakei | microbial growth | – | – | MIC | > 128 µg/mL
C=C(CCC=C(C)C)[C@H]1CC[C@H]2[C@@H]3CCC4=CC(=O)CC[C@]4(C)[C@H]3CC[C@@]12C | Leishmania mexicana | parasite growth | – | 48 h, promastigote | pIC50 | 4.52
CCCCCCC/C=C/C(=O)N1C(=O)/C(=C(/C)O)C(=O)C1Cc1ccc(OC(C)(C)C)cc1 (stereo not shown) | Burkholderia cepacia | microbial growth | ATCC25416 | – | MIC | > 200 µg/mL
O=c1ccc2ccc3occc3c2o1 | – | tubulin polymerisation, inhibitor | – | 10 µM | inhibition | 57.1%
CCCCCCC/C=C/C(=O)N1C(=O)/C(=C(\O)c2ccc(O)cc2)C(=O)C1CC(C)C (stereo not shown) | Burkholderia cepacia | microbial growth | ATCC25416 | – | MIC | 100 µg/mL (≈ 234 µM)
CN(c1ccccc1)S(=O)(=O)c1cc(C(=O)NCc2ccco2)ccc1Cl | human PBMC | cell migration | – | 10 µM | inhibition | 82%
CCCCCCC/C=C/C(=O)N1C(=O)/C(=C(/C)O)C(=O)C1Cc1ccc(O)cc1 (stereo not shown) | Burkholderia cepacia | microbial growth | ATCC25416 | – | MIC | > 200 µg/mL
OCCOCCN1CCN(C(c2ccccc2)c2ccc(Cl)cc2)CC1 (stereo not shown) | human PBMC | cell migration | – | 10 µM | inhibition | 7%
